Reference: ChEMBL document CHEMBL3286203, “Reactive oxygen species (ROS) inducible DNA cross-linking agents and their effect on cancer cells and normal lymphocytes” (J Med Chem, 2014)
Active and inactive are the calls of the source. No cut-off for these calls is given here.

How the values were obtained:
SF-539 = assay: Cytotoxicity against human SF539 cells assessed as growth inhibition at 10 uM after 48 hrs by SRB assay; format: functional, cell-based
How it was run: (§1)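 Single-dose screen run by the NCI Developmental Therapeutics Program (NCI-60). Cells were grown in RPMI 1640 with 5% fetal bovine serum and 2 mM L-glutamine. They were plated at 5000–40 000 cells/well, depending on doubling time. Each line was run in two plates and exposed to 10 μM drug for 48 h at 37 °C, 5% CO2, 100% humidity. Read-out was growth percent.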

SNB-75 = assay: Cytotoxicity against human SNB75 cells assessed as growth inhibition at 10 uM after 48 hrs by SRB assay; format: functional, cell-based
How it was run: (§2)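 NCI-60 DTP human tumour line screen. Cells grown in RPMI 1640 with 5% fetal bovine serum and 2 mM L-glutamine, plated at 5000–40 000 cells/well according to doubling time. Single dose of 10 μM for 48 h at 37 °C, 5% CO2, 95% air, 100% humidity, two plates per line. Read-out is growth percent.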

U-251 = assay: Cytotoxicity against human U251 cells assessed as growth inhibition at 10 uM after 48 hrs by SRB assay; format: functional, cell-based; how it was run: as §2
LOX IMVI = assay: Cytotoxicity against human LOXIMVI cells assessed as growth inhibition at 10 uM after 48 hrs by SRB assay; format: functional, cell-based
How it was run: (§3)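 NCI DTP 60-cell-line screen run at the NCI. Cells were grown in RPMI 1640 with 5% FBS and 2 mM L-glutamine. They were seeded at 5000–40 000 cells/well depending on doubling time and grown in two plates per line. Each was exposed to a single 10 μM dose for 48 h at 37 °C, 5% CO2, 95% air, 100% humidity. Read-out was percent growth.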

SK-MEL-2 = assay: Cytotoxicity against human SK-MEL-2 cells assessed as growth inhibition at 10 uM after 48 hrs by SRB assay; format: functional, cell-based; how it was run: as §1
SK-MEL-5 = assay: Cytotoxicity against human SK-MEL-5 cells assessed as growth inhibition at 10 uM after 48 hrs by SRB assay; format: functional, cell-based; how it was run: as §1
OVCAR-3 = assay: Cytotoxicity against human OVCAR3 cells assessed as growth inhibition at 10 uM after 48 hrs by SRB assay; format: functional, cell-based; how it was run: as §1
OVCAR-5 = assay: Cytotoxicity against human OVCAR5 cells assessed as growth inhibition at 10 uM after 48 hrs by SRB assay; format: functional, cell-based; how it was run: as §1
786-0 = assay: Cytotoxicity against human 786-0 cells assessed as growth inhibition at 10 uM after 48 hrs by SRB assay; format: functional, cell-based; how it was run: as §3
ACHN = assay: Cytotoxicity against human ACHN cells assessed as growth inhibition at 10 uM after 48 hrs by SRB assay; format: functional, cell-based; how it was run: as §3
CAKI-1 = assay: Cytotoxicity against human Caki1 cells assessed as growth inhibition at 10 uM after 48 hrs by SRB assay; format: functional, cell-based; how it was run: as §3
SN12C = assay: Cytotoxicity against human SN12C cells assessed as growth inhibition at 10 uM after 48 hrs by SRB assay; format: functional, cell-based; how it was run: as §2
UO-31 = assay: Cytotoxicity against human UO31 cells assessed as growth inhibition at 10 uM after 48 hrs by SRB assay; format: functional, cell-based; how it was run: as §2
DU-145 = assay: Cytotoxicity against human DU145 cells assessed as growth inhibition at 10 uM after 48 hrs by SRB assay; format: functional, cell-based; how it was run: as §3
MDA-MB-231 = assay: Cytotoxicity against human MDA-MB-231 cells assessed as growth inhibition at 10 uM after 48 hrs by SRB assay; format: functional, cell-based; how it was run: as §1
T47D [1] = assay: Cytotoxicity against human T47D cells assessed as growth inhibition at 10 uM after 48 hrs by SRB assay; format: functional, cell-based; how it was run: as §2
MDA-MB-468 = assay: Cytotoxicity against human MDA-MB-468 cells assessed as growth inhibition at 10 uM after 48 hrs by SRB assay; format: functional, cell-based; how it was run: as §1
HOP-92 [2] = assay: Cytotoxicity against human HOP92 cells after 48 hrs by SRB assay; format: functional; conditions: HOP-92, 48 h
How it was run: (§4)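 GI50 was determined in the NCI Developmental Therapeutics Program in vitro 60-line cancer screen. Tumour lines were maintained in RPMI 1640 containing 5% FBS and 2 mM L-glutamine. Cells were inoculated at 5000–40 000 cells/well according to each line's doubling time before drug exposure.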

NCI-H322M [3] = assay: Cytotoxicity against human NCI-H322M cells after 48 hrs by SRB assay; format: functional
How it was run: (§5)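 GI50 from the NCI Developmental Therapeutics Program in vitro human tumor cell screen. Cell lines were maintained in RPMI 1640 with 5% fetal bovine serum and 2 mM L-glutamine. They were seeded at 5000–40 000 cells/well, depending on each line's doubling time, then exposed to drug for 48 h at 37 °C, 5% CO2.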

HCC 2998 = assay: Cytotoxicity against human HCC2998 cells after 48 hrs by SRB assay; format: functional; conditions: HCC 2998, 48 h; how it was run: as §4
SK-MEL-28 = assay: Cytotoxicity against human SK-MEL-28 cells after 48 hrs by SRB assay; format: functional; conditions: SK-MEL-28, 48 h; how it was run: as §5
T47D [4] = assay: Cytotoxicity against human T47D cells after 48 hrs by SRB assay; format: functional
How it was run: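 GI50 from the NCI-60 DTP human tumour line screen. Lines grown in RPMI 1640 with 5% fetal bovine serum and 2 mM L-glutamine, plated at 5000–40 000 cells/well according to doubling time. Incubated 48 h at 37 °C, 5% CO2.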

HOP-92 [5] = assay: Cytotoxicity against human HOP92 cells assessed as growth inhibition at 10 uM after 48 hrs by SRB assay; format: functional, cell-based; how it was run: as §3
NCI-H226 = assay: Cytotoxicity against human NCI-H226 cells assessed as growth inhibition at 10 uM after 48 hrs by SRB assay; format: functional, cell-based; how it was run: as §1
NCI-H322M [6] = assay: Cytotoxicity against human NCI-H322M cells assessed as growth inhibition at 10 uM after 48 hrs by SRB assay; format: functional, cell-based; how it was run: as §1
HCT-116 = assay: Cytotoxicity against human HCT116 cells assessed as growth inhibition at 10 uM after 48 hrs by SRB assay; format: functional, cell-based; how it was run: as §3
HT-29 = assay: Cytotoxicity against human HT-29 cells assessed as growth inhibition at 10 uM after 48 hrs by SRB assay; format: functional, cell-based; how it was run: as §3
SW-620 = assay: Cytotoxicity against human SW620 cells assessed as growth inhibition at 10 uM after 48 hrs by SRB assay; format: functional, cell-based; how it was run: as §2
SF-268 = assay: Cytotoxicity against human SF268 cells assessed as growth inhibition at 10 uM after 48 hrs by SRB assay; format: functional, cell-based; how it was run: as §1
[7] = Induction of [32P]-labeled 49-mer oligonucleotide duplex DNA 12 with GNC sequence at terminus (unknown origin) interstrand cross-linking at 50 uM after 16 hrs by PAGE in presence of H2O2
How it was run: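 32P-labelled 12a (1.0 μM) annealed with 1.5 equiv of 12b in 10 mM potassium phosphate pH 7 / 100 mM NaCl (65 °C for 3 min, then slow cooling). Duplex incubated with compound (final 1 μM–5 mM), with or without H2O2, in NaCl and potassium phosphate pH 8 at room temperature for 16 h. Quenched in formamide; 20% denaturing PAGE.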

EKVX = assay: Cytotoxicity against human EKVX cells assessed as growth inhibition at 10 uM after 48 hrs by SRB assay; format: functional, cell-based; how it was run: as §3
SR = assay: Cytotoxicity against human SR cells assessed as growth inhibition at 10 uM after 48 hrs by SRB assay; format: functional, cell-based; how it was run: as §2

CC1(C)OB(c2ccc(N(CCCl)CCCl)cc2)OC1(C)C
growth inhibition (GI) (SF-539): Active | growth inhibition (GI) (SNB-75): Active | growth inhibition (GI) (U-251): Active | growth inhibition (GI) (LOX IMVI): Active | growth inhibition (GI) (SK-MEL-2): Active | growth inhibition (GI) (SK-MEL-5): Active | growth inhibition (GI) (OVCAR-3): Active | growth inhibition (GI) (OVCAR-5): Active | growth inhibition (GI) (786-0): Active | growth inhibition (GI) (ACHN): Active | growth inhibition (GI) (CAKI-1): Active | growth inhibition (GI) (SN12C): Active | growth inhibition (GI) (UO-31): Active | growth inhibition (GI) (DU-145): Active | growth inhibition (GI) (MDA-MB-231): Active | growth inhibition (GI) (T47D [1]): Active | growth inhibition (GI) (MDA-MB-468): Active | GI50 (HOP-92 [2]): 9.24 µM | GI50 (NCI-H322M [3]): 14.7 µM | GI50 (HCC 2998): 14.9 µM | GI50 (SK-MEL-28): 21 µM | GI50 (T47D [4]): 10.7 µM | growth inhibition (GI) (HOP-92 [5]): Active | growth inhibition (GI) (NCI-H226): Active | growth inhibition (GI) (NCI-H322M [6]): Active | growth inhibition (GI) (HCT-116): Active | growth inhibition (GI) (HT-29): Active | growth inhibition (GI) (SW-620): Active | growth inhibition (GI) (SF-268): Active | Activity [7]: 3% | growth inhibition (GI) (EKVX): Active | growth inhibition (GI) (SR): Active
